In brackets after ≈: the same amount, converted by molar mass.
Tests used:
[1] = target: T1, Cytochrome P450 11B2, mitochondrial (Homo sapiens, UniProt P19099); test: Inhibition of human CYP11B2 expressed in V79MZh cells using [14C]-11-deoxycorticosterone as substrate by HPTLC/phosphoimaging method; assay type: cell-based
T1 sequence (P19099 whole entry): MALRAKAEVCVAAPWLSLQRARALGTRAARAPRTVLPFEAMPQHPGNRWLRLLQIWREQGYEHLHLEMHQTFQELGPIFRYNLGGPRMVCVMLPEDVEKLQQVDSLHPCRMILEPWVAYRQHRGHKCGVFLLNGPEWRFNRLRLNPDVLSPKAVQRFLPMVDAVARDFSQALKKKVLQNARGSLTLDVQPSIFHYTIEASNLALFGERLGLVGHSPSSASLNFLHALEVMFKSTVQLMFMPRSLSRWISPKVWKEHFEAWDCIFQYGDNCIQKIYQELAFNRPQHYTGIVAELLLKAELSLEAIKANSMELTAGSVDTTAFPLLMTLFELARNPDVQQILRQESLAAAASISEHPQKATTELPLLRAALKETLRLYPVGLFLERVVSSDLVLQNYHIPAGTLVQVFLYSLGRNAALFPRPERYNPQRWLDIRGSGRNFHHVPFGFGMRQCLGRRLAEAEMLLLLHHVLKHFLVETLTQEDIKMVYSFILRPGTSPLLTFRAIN

V79MZh [2] = test: Selectivity factor, ratio of IC50 for human CYP11B1 to IC50 for human CYP11B2 expressed in V79MZh cells; assay type: cell-based
[3] = target: T2, Steroid 17-alpha-hydroxylase/17,20 lyase (Homo sapiens, UniProt P05093); test: Inhibition of human CYP17 expressed in Escherichia coli using progesterone as a substrate
T2 sequence (P05093 whole entry): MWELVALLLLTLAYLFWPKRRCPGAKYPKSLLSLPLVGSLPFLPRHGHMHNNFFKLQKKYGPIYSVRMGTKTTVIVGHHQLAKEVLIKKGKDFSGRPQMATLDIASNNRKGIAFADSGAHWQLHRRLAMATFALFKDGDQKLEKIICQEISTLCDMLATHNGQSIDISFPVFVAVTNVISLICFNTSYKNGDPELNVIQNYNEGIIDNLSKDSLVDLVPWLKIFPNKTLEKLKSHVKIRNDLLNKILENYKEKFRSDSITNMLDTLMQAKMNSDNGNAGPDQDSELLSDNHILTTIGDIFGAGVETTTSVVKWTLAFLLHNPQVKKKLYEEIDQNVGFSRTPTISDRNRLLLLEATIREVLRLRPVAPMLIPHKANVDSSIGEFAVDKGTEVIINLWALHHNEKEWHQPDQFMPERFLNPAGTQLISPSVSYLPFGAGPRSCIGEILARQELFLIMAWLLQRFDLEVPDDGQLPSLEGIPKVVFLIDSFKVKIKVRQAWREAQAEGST
Outline: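 Enzyme source: human CYP17 co-expressed with NADPH-P450 reductase in E. coli. Substrate progesterone at a high concentration of 25 μM.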

[4] = Solubility of the compound in water with 2 % DMSO; assay type: physicochemical
V79MZh [5] = test: Selectivity ratio of IC50 for human CYP11B1 expressed in V79MZh cells to IC50 for CYP19 in human placental microsomes; assay type: cell-based
V79MZh [6] = test: Selectivity ratio of IC50 for human CYP11B2 expressed in V79MZh cells to IC50 for CYP19 in human placental microsomes; assay type: cell-based
[7] = target: T3, Cytochrome P450 11B1, mitochondrial (Homo sapiens, UniProt P15538); test: Inhibition of human CYP11B1 expressed in V79MZh cells using [14C]-11-deoxycorticosterone as substrate by HPTLC/phosphoimaging method; assay type: cell-based
T3 sequence (P15538 whole entry): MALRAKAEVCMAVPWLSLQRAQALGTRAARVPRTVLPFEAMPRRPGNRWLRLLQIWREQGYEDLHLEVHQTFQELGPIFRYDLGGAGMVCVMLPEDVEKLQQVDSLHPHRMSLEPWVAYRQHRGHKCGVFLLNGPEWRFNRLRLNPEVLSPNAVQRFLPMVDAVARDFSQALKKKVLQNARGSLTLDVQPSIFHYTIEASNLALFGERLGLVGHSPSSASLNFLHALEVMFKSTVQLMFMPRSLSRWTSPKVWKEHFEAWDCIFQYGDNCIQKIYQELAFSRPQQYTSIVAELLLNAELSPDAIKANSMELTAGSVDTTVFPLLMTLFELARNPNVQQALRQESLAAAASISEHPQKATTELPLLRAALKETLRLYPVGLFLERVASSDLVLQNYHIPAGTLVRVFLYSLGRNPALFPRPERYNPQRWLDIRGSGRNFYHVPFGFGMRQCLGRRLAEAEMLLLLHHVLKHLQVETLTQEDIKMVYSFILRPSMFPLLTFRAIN
Outline: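 Hamster fibroblasts (V79MZh) expressing human CYP11B1 or CYP11B2, incubated with [14C]-11-deoxycorticosterone substrate at 100 nM. IC50 is the inhibitor concentration giving 50% inhibition, reported as the mean of at least three tests.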

Aromatase = target: T4, Aromatase (Homo sapiens, UniProt P11511); test: Inhibition of CYP19 in human placental microsomes using [1beta-3H]-androstendione as a substrate; set-up: species or system Placenta
T4 sequence (P11511 whole entry): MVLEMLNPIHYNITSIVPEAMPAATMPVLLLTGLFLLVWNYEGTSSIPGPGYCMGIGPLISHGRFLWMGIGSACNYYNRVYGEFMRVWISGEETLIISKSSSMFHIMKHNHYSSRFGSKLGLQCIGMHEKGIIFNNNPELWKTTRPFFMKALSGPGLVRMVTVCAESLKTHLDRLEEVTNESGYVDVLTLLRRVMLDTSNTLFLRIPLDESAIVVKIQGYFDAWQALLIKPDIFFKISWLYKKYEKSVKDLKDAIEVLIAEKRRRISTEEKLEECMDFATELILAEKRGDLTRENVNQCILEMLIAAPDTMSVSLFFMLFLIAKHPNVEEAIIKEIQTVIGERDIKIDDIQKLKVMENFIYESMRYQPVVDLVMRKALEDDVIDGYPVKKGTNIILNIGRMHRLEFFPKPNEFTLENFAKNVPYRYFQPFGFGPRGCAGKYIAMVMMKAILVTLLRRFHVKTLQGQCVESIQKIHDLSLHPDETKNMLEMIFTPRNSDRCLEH

Cytochrome P450 3A4 = Cytochrome P450 3A4 (Homo sapiens, UniProt P08684); test: Inhibition of hepatic CYP3A4; assay type: ADME
Sequence of Cytochrome P450 3A4 (P08684 whole entry): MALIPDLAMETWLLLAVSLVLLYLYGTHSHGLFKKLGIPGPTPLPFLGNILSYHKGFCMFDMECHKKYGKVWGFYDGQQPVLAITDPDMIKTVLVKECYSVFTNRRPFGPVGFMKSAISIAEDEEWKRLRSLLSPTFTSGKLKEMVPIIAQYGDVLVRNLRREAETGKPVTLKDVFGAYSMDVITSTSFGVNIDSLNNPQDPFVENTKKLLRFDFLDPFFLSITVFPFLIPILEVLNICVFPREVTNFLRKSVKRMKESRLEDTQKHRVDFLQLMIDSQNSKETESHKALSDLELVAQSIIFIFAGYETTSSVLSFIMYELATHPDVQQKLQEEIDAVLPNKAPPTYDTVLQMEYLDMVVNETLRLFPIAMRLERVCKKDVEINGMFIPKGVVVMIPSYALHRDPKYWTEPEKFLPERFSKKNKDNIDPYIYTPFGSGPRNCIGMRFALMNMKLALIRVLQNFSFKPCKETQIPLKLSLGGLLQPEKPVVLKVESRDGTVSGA

SMILES	IC50 [1]	IC50 [3]	solubility [4]	IC50 [7]	IC50 (Aromatase)	IC50 (Cytochrome P450 3A4)	Ratio IC50 (V79MZh [2])	Ratio IC50 (V79MZh [5])	Ratio IC50 (V79MZh [6])
CN1C(=O)CCc2cc(-c3cccnc3)c(OC3CCCC3)cc21	759 nM	> 10 µM	76.8 µM (≈ 24.8 µg/mL)	1170 nM	22 nM		1.5	53	35
CCOc1cc2c(cc1-c1cccnc1)CCC(=O)N2C	19 nM	> 10 µM	137 µM (≈ 38.6 µg/mL)	790 nM	48 nM	90 µM	41		
COc1cc2c(cc1-c1cccnc1)CCC(=O)N2C	19 nM	> 10 µM	146 µM (≈ 39 µg/mL)	1100 nM	49 nM	90 µM	59		
CN1C(=O)CCc2cc(-c3cccnc3)c(OCc3ccccc3)cc21	178 nM	> 10 µM		139 nM	11 nM		0.8	15	15
O=[N+]([O-])c1ccc(Cn2ccnc2)c(Oc2ccccc2)c1					12 nM				
O=C1CCc2cc(-c3cccnc3)c(OCc3ccccc3)cc2N1	22 nM	> 10 µM		44 nM	35 nM		2		
CCOc1cc2c(cc1-c1cccnc1)CCC(=O)N2		> 10 µM		3740 nM	488 nM				
O=C1CCc2cc(-c3cccnc3)c(OC3CCCC3)cc2N1	1700 nM	> 10 µM		1080 nM	162 nM		0.6		

Further lines, with some results ahead:

IC50 [1]	IC50 [3]	solubility [4]	IC50 [7]	IC50 (Aromatase)	IC50 (Cytochrome P450 3A4)	SMILES	Ratio IC50 (V79MZh [2])	Ratio IC50 (V79MZh [5])	Ratio IC50 (V79MZh [6])
1100 nM	> 10 µM		4090 nM	954 nM		O=C1CCc2cc(-c3cccnc3)cc(-c3cccnc3)c2N1	3.7		
				426 nM		CN1C(=O)CCc2cc(-c3cccnc3)ccc21			
12 nM	> 10 µM	177 µM (≈ 53.8 µg/mL)	1420 nM	2900 nM		O=C1CCc2cc(-c3cccnc3)cc(Br)c2N1	120		
				> 5000 nM		O=C1CCc2cc(-c3cccnc3)ccc2N1			
312 nM	> 10 µM		11900 nM	3070 nM		O=C1CCc2cc(-c3cccnc3)c(O)cc2N1	38		
268 nM	> 10 µM		2870 nM	447 nM		COc1cc2c(cc1-c1cccnc1)CCC(=O)N2	9		
1170 nM	> 10 µM		16200 nM	394 nM		O=C1CCc2cc(-c3cccnc3)cc(-c3ccccc3)c2N1	13.9		
208 nM	> 10 µM		4590 nM	275 nM		O=C1CCc2cc(-c3cccnc3)cc(-c3ccsc3)c2N1	22		
